Test results taken from ChEMBL document CHEMBL4513216, “Probing the Open Global Health Chemical Diversity Library for Multistage-Active Starting Points for Next-Generation Antimalarials” (ACS Infect Dis, 2020).

experiment: Toxicity liver stage against HepG2, at 10uM; assay type: cell-based; parameters: test concentration 10 uM, cell line HepG2-A16-CD81EGFP; details: human, HepG2-A16-CD81EGFP cells; read-out: INHIBITION
Summary of the method: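 Uninfected HepG2-A16-CD81EGFP cells, 3 × 10^3 per well, 1536-well, plated on prespotted compound at 10 μM final, parasite-free screening media added to match infected plates; puromycin 10 μM positive, DMSO 0.5% negative; run in parallel with 48 h PbLuc assay at 37 °C, 5% CO2; viability by CellTiter-Glo luminescence, normalized to controls.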

Row | Compound | cytotoxicity at 10 µM
1 | O=C(NCc1nnc2n1CCC2)c1cn(-c2cccc(Br)c2)nn1 | -4.3%
2 | CN1CCC(N2CCOC[C@H]2c2nc(-c3ccncc3)c[nH]2)CC1 | -5.15%
3 | CN(C[C@H]1CN2CC[C@H]1C[C@@H]2CNC(=O)c1ccco1)c1ccccc1 | -0.947%
4 | COCC(=O)Nc1ccc(-c2noc([C@@H]3CCCN3C(C)C)n2)cn1 | 0.994%
5 | CNC(=O)[C@@H]1[C@@H](OC(=O)Nc2ccccc2)C(=O)N(C)C12CCNCC2 | 6.38%
6 | O=C(CC1NC(N2CCc3ccccc32)=NC1=O)Nc1ccc(Cl)cc1 (configuration not stated) | 1.54%
7 | COc1ccc2c(ccn2CC(=O)Nc2n[nH]c(C(C)C)n2)c1 | -6.72%
8 | O=C([C@H]1C[C@H]2OCC[C@H]2N(C(=O)c2cnccn2)C1)N1CCCCO1 | 12.7%
9 | Cn1cccc1C(=O)NCc1cnc2n1CCN(C(=O)c1ccoc1)C2 | 11.9%
10 | CN1CCCc2sc(C(=O)NCc3cccnc3)nc21 | 14.9%
11 | C[C@H]1C[C@H]2CN(C(=O)c3ccncn3)CC[C@@H]2O1 | 4.93%
12 | Cc1c(Cl)c(C(F)(F)F)nn1C(C)C(=O)NN1CCN(C)CC1 (configuration not stated) | -7.85%
13 | CCCn1c(N2CCCCC2)nc2c(C)nn(C)c2c1=O | 11.8%
14 | COc1ccc(NC(C)=O)cc1S(=O)(=O)Nc1ccon1 | 1.08%
15 | CCOc1ccc(C(=O)n2cccn2)cc1 | 0.45%
16 | O=C(NCCCO)C1(CC2CC(c3ccc(F)cc3)=NO2)CCOCC1 (configuration not stated) | 1.41%
17 | CN1CCN([C@@H]2CN(C(=O)c3cc4ccc(F)cc4[nH]3)C[C@H]2O)CC1 | -10.4%
18 | Cc1ccc(S(=O)(=O)N2CC[C@@H]3C[C@H](NC(=O)c4[nH]ncc4Br)[C@@H]32)cc1 | 4.49%
19 | c1cc(CN2CCC(c3ccnc4nccn34)C2)ccn1 (configuration not stated) | 1.58%
20 | c1cnc(Nc2cc(CCC3CCNCC3)ccn2)cn1 | 55.7%
21 | O=C(CO)N1CCC(CCc2ccnc(Nc3cnccn3)c2)CC1 | -0.459%
22 | Cc1nn(C)cc1CN1CCCC(n2c(=O)oc3ccc(Cl)cc32)C1 (configuration not stated) | 4.88%

Row | Compound | cytotoxicity at 10 µM
23 | CCN(CC)C(=O)CN1CCCC(c2nc(C)c3c(n2)N(C)CCC3)C1 (configuration not stated) | 10.2%
24 | CN1CCC(c2cccc(Cc3ccc(F)cc3)n2)CC1 | -3.45%
25 | CC(c1ccccc1F)N(C(=O)CSCC(N)=O)C1CC1 (configuration not stated) | -54.9%
26 | Cc1nc(CNC(=O)CCCc2cccs2)no1 | -46.8%
27 | Cc1nnc2n1CCN(C(=O)C1CCN(Cc3ccccc3)CC1)C2 | 1.28%
28 | CNC(=O)C1CCCCN1C(=O)c1csc(-c2ccc(C)cc2)n1 (configuration not stated) | 11.6%
29 | Cc1ccc(CNC(=O)Nc2nnc(C3CC3)s2)n1C | -1.61%
30 | CC(=O)N1CCC(NC(=O)c2ccccc2-n2cnnn2)CC1 | 6.87%
31 | CSc1cc2c(cc1NC(=O)NCC(=O)N(C)C)OCCO2 | -5.87%
32 | N#Cc1cccnc1NCc1cccc(C(=O)NCC2CCCCO2)c1 (configuration not stated) | 5%
33 | c1cnn(C2CN(CCCOc3ccc4c(c3)OCO4)C2)c1 | -4.73%
34 | CN(C)CCCN(CCC#N)C(=O)Nc1ccc2[nH]ccc2c1 | -52.4%
35 | Cc1occc1C(=O)N1CCCS1(=O)=O | -11%
36 | Cc1noc(C)c1CN(C)c1ncnc2ccccc12 | -6.4%
37 | CS(=O)(=O)N1C[C@H]2N(c3ncccn3)CCC[C@@]2(C(=O)NCC2CC2)C1 | -110%
38 | O=C(c1ccccc1)N1CCO[C@@H]2CN(Cc3ccc[nH]3)C[C@@H]2C1 | -98%
39 | COCC(=O)N1CCc2nc(C)nc(NC(C)C)c2CC1 | -102%
40 | O=C(NC1CC(F)(F)C1)[C@]12COC[C@H]1CN(Cc1ccsc1)C2 | -109%
41 | O=C(C1CCC1)N1CC[C@@H]2CN(Cc3cccnc3)S(=O)(=O)[C@@H]2CC1 | -109%
42 | O=C(c1ccoc1)N1CC[C@H]2C[C@@H](c3nnc(C4CC4)o3)O[C@@H]2C1 | -101%
43 | Cn1cccc1C(=O)N1CCc2ncnc(C3CC3)c2CC1 | 5.17%
44 | CC(C)c1ncc(CN2C[C@@H](CN3CCC(O)CC3)[C@@H](CO)C2)cn1 | -7.79%

Row | Compound | cytotoxicity at 10 µM
45 | Cc1nc(C)c(C)c(N(C)CCCc2nccn2C)n1 | 8.52%
46 | CN1CCN(c2ncccn2)CC12CCC(=O)N(CC1CC1)CC2 (configuration not stated) | 2.6%
47 | Cc1nc(C(C)C)sc1C(=O)N(C)Cc1nc(-c2ccccn2)no1 | -0.683%
48 | Cc1[nH]c2c(C)ccc(C)c2c1CC(=O)NC1CCCNC1=O (configuration not stated) | -0.274%
49 | Cc1ccc(C(C(=O)NC(C)(C)CN2CCCC2)N(C)C)cc1 (configuration not stated) | -6.93%
50 | Cc1cccc(C(=O)N2CCCCC2c2ccc(CN(C)C)cc2)c1 (configuration not stated) | -0.909%
51 | Cc1ccc(C(=O)N(Cc2cccnc2)C[C@@H]2CCC(=O)N2)s1 | -77.9%
52 | O=C(c1cn(Cc2ccc(Cl)cc2)nn1)N1CCCO1 | -6.01%
53 | CCN(Cc1noc(CC(C)C)n1)Cc1ncccc1C(=O)O | -37.2%
54 | CC(CO)(CO)NC(=O)C1CCC(=O)N(Cc2ccc(Cl)cc2)C1 (configuration not stated) | -4.71%
55 | Cc1cc(NCCNc2cccnc2)nc(-c2ccccc2O)n1 | 47.9%
56 | COCCc1noc(CN2CCC(c3ccccc3C(=O)O)C2)n1 (configuration not stated) | -3.03%
57 | O=C1NCC2(CCCN(C(=O)CCn3cnc4ccccc43)CC2)O1 (configuration not stated) | -4.8%
58 | Cc1cnn(CCC(=O)N2CCN(C(=O)C(C)C)[C@@H]3CS(=O)(=O)C[C@@H]32)c1 | 2.47%
59 | CCn1c(C)cc(C(=O)N2C[C@@H](C(=O)O)[C@H](c3ccccc3)C2)c1C | -0.173%
60 | COCCCC1CCCN(C(=O)CCc2csc(N)n2)C1 (configuration not stated) | -2.66%
61 | O=C(O)C1CN(Cc2cnc(C3CCCCC3)nc2)CCO1 (configuration not stated) | -6.08%
62 | CC(c1ccon1)N(C)Cc1cc(O)c2cc(F)ccc2n1 (configuration not stated) | 5.5%
63 | CCCOCC1CCN(C(=O)c2cnc(C)nc2O)C1 (configuration not stated) | -3.15%
64 | CC(C1CCN(C(=O)c2coc(CN3CCOCC3)c2)CC1)N(C)C (configuration not stated) | -4.07%
65 | Cc1ccc(C)c(OCc2cc(C(=O)N(C)Cc3nonc3C)no2)c1 | -5.83%
66 | CCc1nnc(CN(CC)C(=O)C2CC(=O)N(C(C)(C)C)C2)o1 (configuration not stated) | 1.56%

Row | Compound | cytotoxicity at 10 µM
67 | Cc1nccn1CCC1CCN(c2ccncn2)CC1 | -9.14%
68 | O=C(c1cccc2ccnn12)N1CCCC1Cn1cccn1 (configuration not stated) | -126%
69 | Cc1ccsc1-c1nccn1C1CC(=O)N(C(C)C)C1 (configuration not stated) | -9.73%
70 | COCCCC1(CO)CCCN(C(=O)c2cnc3c(c2)CCCC3)C1 (configuration not stated) | -50.2%
71 | CCNc1ncc(-c2cc(-c3ccn(C)c3)nc(N)c2C#N)cn1 | 7.14%
72 | Cc1nc2ccccc2nc1CN1CCn2nc(CCC(=O)O)cc2C1 | -3.43%
73 | CC(C)C(NC(=O)NCCNc1cnccn1)c1cccs1 (configuration not stated) | 0.0264%
74 | Cc1cc(C)n(CC2CN(CC(=O)NC3CCOCC3)CCO2)n1 (configuration not stated) | -11.1%
75 | COc1cc(CCC(=O)NCC2CC2)ccc1OCC(F)(F)F | -4.81%
76 | O=C(c1ccco1)N1CCCC(c2cc(C(F)(F)F)[nH]n2)C1 (configuration not stated) | -16.1%
77 | CCc1nc(CN(C(C)=O)C2CCN(CCc3cccs3)C2)no1 (configuration not stated) | -4.62%
78 | O=C(CN1CCCC1Cn1cncn1)NCCOc1ccccc1 (configuration not stated) | -7.52%
79 | CCn1ccnc1CN1CCN(Cc2cc(C#N)ccc2F)CC1 | -7.19%
80 | CC(C)=CCN1CCN(Cc2nccn2C)C(C)C1 (configuration not stated) | -14.4%
81 | NC(=O)c1cccc(OCC(=O)N2CCCC(n3ccnc3)C2)c1 (configuration not stated) | -9.37%
82 | CCn1c(C)nnc1CN(C)C1CCN(Cc2nnc(C3CC3)o2)C1 (configuration not stated) | -11.6%
83 | CCN(CC1CCOC1)C(=O)Nc1ccc(N2CCOCC2)nc1 (configuration not stated) | -2.45%
84 | CC(C(=O)NCC(F)(F)F)N1CCC(N2CCN(C)C2=O)CC1 (configuration not stated) | 5.11%
85 | COc1ccccc1C(O)CNC(=O)Nc1ccccn1 (configuration not stated) | -11.9%
86 | COc1ccc(CCNC2CCCN(Cc3noc(C)n3)C2)cc1 (configuration not stated) | -5.98%
87 | CCc1nc(CN(C)C2CCN(CCC(=O)N3CCCCC3)C2)no1 (configuration not stated) | -13.4%
88 | Cn1cc(C(=O)NCc2ccc(N3CCCC3)nc2)ccc1=O | -3.72%

Row | Compound | cytotoxicity at 10 µM
89 | Cc1cc(C2CCCN2C(=O)NCc2c(C)cc(C)[nH]c2=O)on1 (configuration not stated) | -9.54%
90 | c1ccc(-c2nc(CNC3CCc4ncnn4C3)co2)cc1 (configuration not stated) | -8.6%
91 | CC(C)c1nn(C)c(N(C)C)c1CNCCC(=O)NC1CCCC1 | -6.63%
92 | CC(C)COCC(NC(=O)c1cccnc1)c1ccco1 (configuration not stated) | -12.1%
93 | Cc1[nH]ncc1C(=O)N1CCN(CC(O)C(C)(C)C)CC1 (configuration not stated) | -0.00964%
94 | CCN1c2ccc(-c3cncn3CCCn3ccnc3C)cc2CC1C (configuration not stated) | -1.25%
95 | CN(Cc1cccc2cccnc12)C1CCS(=O)(=O)C1 (configuration not stated) | -0.237%
96 | O=C(c1cnccn1)N1C[C@@H]2CCN(c3cnccn3)C[C@@H]2C1 | -100%
97 | Cc1csc(CN2CCC[C@]3(C[C@@H](OCC4CC4)CO3)C2)n1 | -134%
98 | CC(C)CN1CCC2(C1)CN(S(=O)(=O)c1cn(C)cn1)C2 | -116%
99 | CN(Cc1ccco1)[C@@H]1CN(Cc2nccn2C)[C@@H]2CCCO[C@H]12 | -67.9%
100 | CC(C)N1CCOCC2(CCN(c3cnccn3)CC2)C1 | -109%
101 | CNC(=O)[C@H]1C[C@@H]2CN(S(=O)(=O)c3ccc(F)cc3)C[C@@H]2N1C | -2.97%
102 | OCCOCc1n[nH]c2c1CN(Cc1ccccn1)C2 | -112%
103 | Cc1ccc(C(=O)N2CC[C@]3(C[C@@H](OCc4ccccn4)CO3)C2)nc1 | -74.6%
104 | c1cc(CN2CCCn3cnc(COCC4CC4)c3C2)co1 | -74.2%
105 | N#Cc1cccc(CN2C[C@H](NC(=O)C3CC3)[C@H]3OCCC[C@H]32)c1 | -0.155%
106 | CCOCCCNC(=O)c1nc2c(s1)CCCN2c1ccc(C)nn1 | 13.5%
107 | CCCS(=O)(=O)N1C[C@@H]2C[C@H](C(=O)N3CCCC3)[C@H](C1)O2 | -6.28%
